In ChEMBL document CHEMBL1139629 (Bioorg Med Chem Lett, 2005):

Columns and labels:
[1] = system: Cell line; assay: Inhibition concentration against ADP-induced platelet aggregation using human platelet rich plasma; format: functional, cell-based
Outline: (§1)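 Functional IP agonism was measured as inhibition of ADP-induced aggregation in platelet-rich plasma from human, rat, dog or monkey. IC50 was taken from the inhibition of aggregation.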

[2] = species: Rattus norvegicus; assay: Inhibition concentration against ADP-induced platelet aggregation using rat platelet rich plasma; format: functional
Outline: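 Aggregation was induced with ADP in rat platelet-rich plasma, and IC50 was taken from inhibition of aggregation. Values are the mean of two or three experiments.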

[3] = molecular target: T1, Prostaglandin D2 receptor (Homo sapiens, UniProt Q13258); assay: Displacement of [3H]PGD-2 from human Prostanoid DP receptor
T1 sequence (Q13258 whole entry): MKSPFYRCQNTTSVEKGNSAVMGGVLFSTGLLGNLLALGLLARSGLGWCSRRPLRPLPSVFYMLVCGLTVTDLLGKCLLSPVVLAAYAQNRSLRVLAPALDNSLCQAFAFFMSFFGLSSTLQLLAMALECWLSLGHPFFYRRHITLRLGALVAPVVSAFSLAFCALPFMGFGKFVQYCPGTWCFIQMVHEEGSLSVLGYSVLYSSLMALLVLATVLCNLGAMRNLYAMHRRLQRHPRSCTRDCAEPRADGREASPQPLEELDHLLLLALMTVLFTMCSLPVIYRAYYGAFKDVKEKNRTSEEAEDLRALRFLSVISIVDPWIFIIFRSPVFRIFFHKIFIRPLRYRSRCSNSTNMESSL

[4] = molecular target: Prostaglandin F2-alpha receptor (Homo sapiens, UniProt P43088); assay: Displacement of [3H]PGF-2 from human Prostanoid FP receptor
Chain of Prostaglandin F2-alpha receptor (P43088 whole entry): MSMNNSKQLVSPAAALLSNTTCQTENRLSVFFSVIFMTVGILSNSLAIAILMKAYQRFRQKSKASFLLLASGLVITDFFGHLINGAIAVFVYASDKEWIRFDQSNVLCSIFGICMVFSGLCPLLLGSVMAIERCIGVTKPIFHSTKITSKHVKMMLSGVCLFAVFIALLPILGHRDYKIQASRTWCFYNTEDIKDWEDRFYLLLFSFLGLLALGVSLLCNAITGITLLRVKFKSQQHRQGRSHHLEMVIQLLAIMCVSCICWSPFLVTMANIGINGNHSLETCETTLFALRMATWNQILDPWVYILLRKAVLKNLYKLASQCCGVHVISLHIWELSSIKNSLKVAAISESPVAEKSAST

[5] = molecular target: T2, Prostaglandin E2 receptor EP1 subtype (Homo sapiens, UniProt P34995); assay: Displacement of [3H]PGE-2 from human Prostanoid EP1 receptor
T2 sequence (P34995 whole entry): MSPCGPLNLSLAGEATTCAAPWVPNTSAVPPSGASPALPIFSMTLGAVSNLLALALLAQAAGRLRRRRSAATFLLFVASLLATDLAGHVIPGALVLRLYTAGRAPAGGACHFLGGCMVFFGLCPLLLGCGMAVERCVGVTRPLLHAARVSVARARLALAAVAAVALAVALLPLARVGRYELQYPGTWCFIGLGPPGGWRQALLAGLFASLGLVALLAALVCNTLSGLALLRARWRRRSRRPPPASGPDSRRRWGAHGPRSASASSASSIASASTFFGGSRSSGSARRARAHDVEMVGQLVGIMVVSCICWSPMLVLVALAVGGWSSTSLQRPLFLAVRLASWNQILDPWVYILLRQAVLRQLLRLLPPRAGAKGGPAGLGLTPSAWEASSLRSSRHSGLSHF

[6] = molecular target: Prostaglandin E2 receptor EP2 subtype (Homo sapiens, UniProt P43116); assay: Displacement of [3H]-PGE-2 from human Prostanoid EP2 receptor
Chain of Prostaglandin E2 receptor EP2 subtype (P43116 whole entry): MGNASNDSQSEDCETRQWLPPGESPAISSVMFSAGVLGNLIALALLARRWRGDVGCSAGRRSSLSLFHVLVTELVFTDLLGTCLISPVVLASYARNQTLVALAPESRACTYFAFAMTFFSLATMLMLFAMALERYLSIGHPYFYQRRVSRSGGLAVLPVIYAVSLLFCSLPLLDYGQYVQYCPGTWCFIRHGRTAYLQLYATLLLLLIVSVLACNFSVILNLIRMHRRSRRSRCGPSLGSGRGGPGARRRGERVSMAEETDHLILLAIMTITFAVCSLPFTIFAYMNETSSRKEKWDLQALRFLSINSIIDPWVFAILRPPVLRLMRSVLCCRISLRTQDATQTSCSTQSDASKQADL

[7] = molecular target: T3, Prostaglandin E2 receptor EP3 subtype (Homo sapiens, UniProt P43115); assay: Displacement of [3H]PGE-2 from human Prostanoid EP3 receptor
T3 sequence (P43115 whole entry): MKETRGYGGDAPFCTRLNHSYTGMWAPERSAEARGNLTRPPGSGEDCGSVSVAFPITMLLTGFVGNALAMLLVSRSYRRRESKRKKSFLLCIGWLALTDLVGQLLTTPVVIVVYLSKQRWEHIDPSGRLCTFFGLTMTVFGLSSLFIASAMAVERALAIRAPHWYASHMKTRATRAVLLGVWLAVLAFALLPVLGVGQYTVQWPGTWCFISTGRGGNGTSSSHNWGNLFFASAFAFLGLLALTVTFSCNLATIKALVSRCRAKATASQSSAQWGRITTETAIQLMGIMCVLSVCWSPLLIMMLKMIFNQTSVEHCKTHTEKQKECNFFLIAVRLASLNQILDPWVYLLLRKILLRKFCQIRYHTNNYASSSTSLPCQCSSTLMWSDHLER

[8] = molecular target: Prostaglandin E2 receptor EP4 subtype (Homo sapiens, UniProt P35408); assay: Displacement of [3H]PGE-2 from human Prostanoid EP4 receptor
Chain of Prostaglandin E2 receptor EP4 subtype (P35408 whole entry): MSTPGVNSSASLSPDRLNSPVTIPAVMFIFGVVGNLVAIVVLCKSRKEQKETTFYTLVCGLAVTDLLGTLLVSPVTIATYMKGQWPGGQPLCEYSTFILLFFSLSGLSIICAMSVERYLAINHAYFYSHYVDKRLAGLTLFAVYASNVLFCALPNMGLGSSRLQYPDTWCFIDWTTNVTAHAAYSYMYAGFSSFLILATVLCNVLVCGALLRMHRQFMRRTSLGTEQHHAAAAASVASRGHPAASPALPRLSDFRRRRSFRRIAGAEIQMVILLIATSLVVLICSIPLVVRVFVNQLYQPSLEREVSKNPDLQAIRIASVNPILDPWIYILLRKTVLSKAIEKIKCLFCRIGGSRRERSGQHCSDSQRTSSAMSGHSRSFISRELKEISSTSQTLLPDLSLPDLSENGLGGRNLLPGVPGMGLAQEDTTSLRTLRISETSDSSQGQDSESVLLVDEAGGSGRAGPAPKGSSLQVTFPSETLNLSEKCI

[9] = molecular target: T4, Thromboxane A2 receptor (Homo sapiens, UniProt P21731); assay: Displacement of [3H]SQ-29,548 from human Prostanoid TP receptor
T4 sequence (P21731 whole entry): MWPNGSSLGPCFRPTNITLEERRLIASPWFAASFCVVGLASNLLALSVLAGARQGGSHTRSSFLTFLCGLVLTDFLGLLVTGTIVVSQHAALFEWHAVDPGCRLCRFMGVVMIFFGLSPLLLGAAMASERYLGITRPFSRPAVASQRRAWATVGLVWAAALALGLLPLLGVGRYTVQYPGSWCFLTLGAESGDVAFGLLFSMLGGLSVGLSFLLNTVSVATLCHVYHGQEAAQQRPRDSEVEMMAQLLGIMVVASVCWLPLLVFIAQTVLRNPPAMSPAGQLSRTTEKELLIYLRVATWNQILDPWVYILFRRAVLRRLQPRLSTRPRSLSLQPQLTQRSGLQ

[10] = molecular target: Prostacyclin receptor (Homo sapiens, UniProt P43119); assay: Displacement of [3H]iloprost from human Prostanoid IP receptor
Chain of Prostacyclin receptor (P43119 whole entry): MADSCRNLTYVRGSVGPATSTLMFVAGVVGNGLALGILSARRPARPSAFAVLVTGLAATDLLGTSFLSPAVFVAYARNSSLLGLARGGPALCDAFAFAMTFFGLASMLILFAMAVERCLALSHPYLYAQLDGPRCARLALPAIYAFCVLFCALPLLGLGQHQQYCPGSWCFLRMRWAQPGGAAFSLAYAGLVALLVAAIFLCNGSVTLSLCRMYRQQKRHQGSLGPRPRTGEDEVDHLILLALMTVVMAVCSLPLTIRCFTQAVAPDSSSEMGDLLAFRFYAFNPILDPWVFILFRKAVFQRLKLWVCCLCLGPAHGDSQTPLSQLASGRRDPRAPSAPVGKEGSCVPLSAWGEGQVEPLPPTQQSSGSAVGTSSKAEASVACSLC
Outline: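 Competitive radioligand binding using cloned human IP receptor, measuring displacement of [3H]-iloprost.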

[11] = species: Canis familiaris; assay: Inhibition concentration against ADP-induced platelet aggregation using dog platelet rich plasma; format: functional; conditions: Canis lupus familiaris; outline: as §1
[12] = system: Monkey; assay: Inhibition concentration against ADP-induced platelet aggregation using monkey platelet rich plasma; format: functional; conditions: Cercopithecidae; outline: as §1
[13] = Half life in rat after intravenous administration at 10 mg/kg dose; format: ADME, organism-based; parameters: dose 10 mg/kg, route intravenous; conditions: in vivo
[14] = Maximum concentration in rat after oral administration at 10 mg/kg dose; format: ADME, organism-based; parameters: dose 10 mg/kg, route oral; conditions: in vivo
[15] = Area under curve in rat after oral administration at 10 mg/kg dose; format: ADME, organism-based; parameters: dose 10 mg/kg, route oral; conditions: in vivo
[16] = Total clearance in dog after intravenous administration at 0.32 mg/kg dose; format: ADME, organism-based, Canis lupus familiaris; parameters: dose 0.32 mg/kg, route intravenous; conditions: in vivo, read-out: CLtot
[17] = Total clearance in rat after intravenous administration at 10 mg/kg dose; format: ADME, organism-based; parameters: dose 10 mg/kg, route intravenous; conditions: in vivo, read-out: CLtot
[18] = Bioavailability in rat after […] administration at 10 mg/kg dose; format: ADME, organism-based; conditions: in vivo, read-out: Ba
[19] = system: dog (Canis familiaris); assay: Area under curve in dog after oral administdogion at 0.32 mg/kg dose; conditions: in vivo

SMILES | IC50 [1] [nM] | IC50 [2] [nM] | Ki [5] [nM] | Ki [6] [nM] | Ki [7] [nM] | Ki [8] [nM] | Ki [10] [nM] | other results
CCC/C(CC1CCc2c(cccc2OCC(=O)O)C1)=N\OC(c1ccccc1)c1ccccc1 (stereo not given) [AP-227] | 150 | 5600 | – | – | – | – | – | –
O=C(O)COc1cccc2c1CCC[C@H]2N1CCC[C@@H]1c1nc(-c2ccccc2)c(-c2ccccc2)o1 | – | – | > 1000 | > 1000 | > 10000 | > 10000 | 12 | Ki [3]: > 1000 nM; Ki [4]: > 1000 nM; Ki [9]: > 1000 nM
O=C(O)COc1cccc2c1CC[C@H](COC(=O)N(c1ccccc1)c1ccccc1)C2O (single isomer, unassigned) | 170 | > 10000 | – | – | – | – | – | –
O=C(O)COc1cccc(C[C@@H]2CCCC=C2c2nc(-c3ccccc3)c(-c3ccccc3)o2)c1 | – | – | > 1000 | > 1000 | 6800 | – | – | Ki [3]: > 1000 nM; Ki [4]: > 1000 nM; Ki [9]: > 1000 nM
O=C(O)COc1cccc2c1CC[C@H](COC(=O)N(c1ccccc1)c1ccccc1)[C@H]2O | 3200 | > 10000 | – | – | – | – | – | –
O=C(O)COc1cccc2c1CC[C@](O)(COC(=O)N(c1ccccc1)c1ccccc1)[C@H]2O | 1300 | > 10000 | – | – | – | – | – | –
O=C(O)COc1cccc2c1CC[C@@](O)(COC(=O)N(c1ccccc1)c1ccccc1)C2 | 270 | > 10000 | – | – | – | – | – | –

More lines, in order of falling IC50 [1], values ahead:

IC50 [1] [nM] | IC50 [2] [nM] | Ki [5] [nM] | Ki [6] [nM] | Ki [7] [nM] | Ki [8] [nM] | Ki [10] [nM] | SMILES | other results
91 | > 10000 | – | – | – | – | – | O=C(O)COc1cccc2c1CCC(COC(=O)N(c1ccccc1)c1ccccc1)=C2 | –
53 | > 10000 | > 1000 | > 1000 | 1900 | > 10000 | 140 | O=C(O)COc1cccc2c1CCC(COC(=O)N(c1ccccc1)c1ccccc1)C2 (stereo not given) | –
18 | 1400 | 9600 | > 10000 | 8200 | > 10000 | 8.9 | O=C(O)COc1cccc2c1CC[C@](O)(COC(=O)N(c1ccccc1)c1ccccc1)C2 | Ki [3]: 2300 nM; Ki [4]: > 10000 nM; Ki [9]: > 10000 nM; IC50 [11]: 480 nM; IC50 [12]: 13 nM; half-life [13]: 1.81 h; Cmax [14]: 342 ng/mL; AUC [15]: 1590 ng·h/mL; clearance [16]: 2.31 mL/min/kg; clearance [17]: 38 mL/min/kg; bioavailability [18]: 38%; AUC [19]: 2200 ng·h/mL
5.8 | 7400 | > 1000 | > 1000 | > 10000 | > 10000 | 110 | O=C(O)COc1cccc2c1CC[C@](O)(COC(=O)N(c1ccccc1)c1ccccc1)C2O (single isomer, unassigned) | –
2.5 | – | – | – | – | – | – | CC#CCC(C)[C@H](O)/C=C/[C@@H]1[C@H]2C/C(=C/CCCC(=O)O)C[C@H]2C[C@H]1O (stereo not given in full) [ILOPROST] | –
